Reference: publication PMC2647014 (Journal of the American Chemical Society, 2008)

Legend:
[1] = Stability to hydrolysis of the imide ring in PBS buffer; type: physicochemical
Procedure, shortened: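 Fluorophore-bearing model peptides are incubated in PBS at pH 6, 7 and 8 and 28 °C, with fluorescence monitored in a 96-well plate over 24 hrs. For the 4-DMAP peptide, percent conversion is the percent loss of fluorescence from time zero.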

[2] = Photophysical properties of the fluorescent KR peptides; type: physicochemical; conditions: visible spectrum
[3] = cited from earlier work
[4] = Stability toward 4-methylpiperidine / piperidine; type: physicochemical; conditions: during preparation of fluorescent peptides by SPPS
Procedure, shortened: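 Resin-bound model peptides are treated with 4-methylpiperidine under conditions simulating a standard Fmoc-deprotection cycle. Treated and untreated samples are cleaved from the resin under acidic conditions. Crude mixtures are analysed by HPLC and ESI mass spectrometry for hydrolysis byproducts.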

CN(C)c1ccc2c3c(cccc13)C(=O)NC2=O [4-DMN, 4-N,N-dimethylamino-1,8-naphthalimide]
fluorescence emission after 24 hrs (in words) ([1]; PBS buffer, 28 °C, 24 hrs, Figure 2b, harshest conditions anticipated): no significant change in fluorescence

CN(C)c1ccc2cc3c(cc2c1)C(=O)NC3=O [6-DMN, 6-N,N-dimethylamino-2,3-naphthalimide, reference compound]
emission maximum of fluorescent species from hydrolysis ([1]; hydrolysis product, high pH): 470-480 nm

CN(C)c1ccc2c3c(cccc13)C(=O)N(C[C@H](N)C(=O)O)C2=O [4-DMNA, 4-N,N-dimethylamino-1,8-naphthalimidoalanine]
wavelength of excitation of the fluorophore / amino acid [2]: 400-450 nm
relative stability of fluorescent side-chain (in words) ([1]; compared with 4-DAPA and 6-DMNA): significantly more stable than those of 4-DAPA and 6-DMNA

CN(C)c1ccc2cc(C(=O)CBr)ccc2c1 [BADAN, 6-bromoacetyl-2-dimethylaminonaphthalene]
fluorescence quantum yield in water (Φwater) [3]: 0.18

CN(C)c1ccc2c3c(cccc13)C(=O)N(C[C@H](NC(=O)OCC1c3ccccc3-c3ccccc31)C(=O)O)C2=O [compound 4, N-α-Fmoc-(4-N,N-Dimethylamino-1,8-naphthalimido)-alanine]
susceptibility to piperidine (in words) [4]: shows no susceptibility to piperidine

CN(C)c1ccc2c(c1)C(=O)NC2=O [4-DMAP, 4-N,N-dimethylaminophthalimide, reference compound]
hydrolysis product fluorescence (in words) ([1]; hydrolysis of the imide ring, high pH): non-fluorescent byproduct
